Experimental data from ChEMBL document CHEMBL3272219, “Chemistry and antibacterial activity of nitrobenzofurans” (J Med Chem, 1976).
In brackets after ≈: the same amount, converted by molar mass. Blank lines part the entries; values can stand above or below the compound they belong to. Activity calls are given as the source filed them. The calls are words filed in the database; no cut-off is given here.

Columns and labels:
[1] = Ratio of antibacterial activity against Escherichia coli B cultured in Jensen's minimal media to antibacterial activity against Escherichia coli Br cultured in Penassay broth; type: functional
[2] = Stability of the compound in aqueous solution; type: physicochemical; settings: buffer
In short: (§1)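 Solvolysis was run at 37 ± 0.5° in Jensen's minimal medium at pH 7.0 with 5% Me2SO final, starting from 0.7–2.0 × 10^-4 M compound. Absorbance was followed at a preselected wavelength. Benzofuran concentration was calculated every half hour from substrate and product extinction coefficients. Data were fitted to a first-order rate law, with a 95% confidence range on the rate constant.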

[3] = Half life of the compound in 5% Me2SO-Jensen's minimal media at 0.7 to 2 X 10^-4 M at pH 7 by spectrophotometric analysis; type: physicochemical; in short: as §1
Escherichia coli [4] = assay: Antibacterial activity against Escherichia coli B cultured in Jensen's minimal media assessed as growth inhibition by turbidimetric analysis; type: functional, organism-based
In short: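 E. coli B, grown overnight in Jensen's minimal medium, was subcultured at 37° with shaking to 70% T. 1 ml of culture was added to 8 ml Jensen's broth (pH 7) plus 1 ml compound in 10% Me2SO. Five concentrations (dilution series 1–0.1) and a 1% Me2SO control were run. Turbidity was monitored with agitation. Log A vs time gave % inhibition, and IC50 came from log concentration–probability plots.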

Escherichia coli [5] = assay: Antibacterial activity against Escherichia coli B cultured in Jensen's minimal media assessed as growth inhibition at < 2 X 10^-5 M by turbidimetric analysis; type: functional, organism-based
Escherichia coli [6] = assay: Antibacterial activity against Escherichia coli B cultured in Jensen's minimal media assessed as growth inhibition by turbidimetric analysis in presence of vitamin-free casamino acids and tryptophan; type: functional, organism-based
In short: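 Same minimal-medium turbidity assay with E. coli B: a 70% T culture was mixed with compound in Me2SO in Jensen's broth (pH 7) and read with agitation. Vitamin-free casamino acids (1.2 g/l) and tryptophan (200 mg/l) were added to the minimal broth.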

Escherichia coli [7] = assay: Antibacterial activity against Escherichia coli B after 6 hrs by turbidimetric analysis; type: functional
In short: (§2)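 Overnight Penassay broth culture adjusted to 60% transmittance, diluted 10 ml into 900 ml broth; 4.5 ml inoculum added to 0.5 ml compound in 10% Me2SO. Nine-step dilution series (1 to 0.031), four replicates each, with positive and negative controls. Incubation at 37°, stationary except P. aeruginosa. Turbidity read at 660 nm after 6 hr. MIC taken as the lowest concentration giving >90% T.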

Escherichia coli [8] = assay: Antibacterial activity against Escherichia coli Br after 6 hrs by turbidimetric analysis; type: functional; in short: as §2
Escherichia coli [9] = assay: Antibacterial activity against nitrofuran reductase-deficient Escherichia coli Br 207 after 6 hrs by turbidimetric analysis; type: functional; settings: Br 207, 6 h; in short: as §2
Staphylococcus aureus [10] = assay: Antibacterial activity against Staphylococcus aureus after 6 hrs by turbidimetric analysis; type: functional; in short: as §2
Enterococcus faecalis = assay: Antibacterial activity against Streptococcus faecalis after 6 hrs by turbidimetric analysis; type: functional; in short: as §2
Proteus mirabilis = assay: Antibacterial activity against Proteus mirabilis after 6 hrs by turbidimetric analysis; type: functional; in short: as §2
Providencia rettgeri = assay: Antibacterial activity against Proteus rettgeri after 6 hrs by turbidimetric analysis; type: functional; in short: as §2
Pseudomonas aeruginosa = assay: Antibacterial activity against Pseudomonas aeruginosa after 6 hrs by turbidimetric analysis; type: functional; in short: as §2
Klebsiella pneumoniae [11] = assay: Antibacterial activity against Klebsiella pneumoniae after 6 hrs by turbidimetric analysis; type: functional; in short: as §2
Escherichia coli [12] = assay: Antibacterial activity against Escherichia coli Br cultured in Penassay broth assessed as effect on lag time after 9 hrs by turbidimetric analysis; type: functional, organism-based
In short: (§3)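 Cultures in Penassay broth at 37° with compound added from 10% Me2SO and monitored at 660 nm every 20 min for 9 hr after inoculation. For each concentration, the log A660 vs time plot was extrapolated to A = 0.05. Time from inoculation to that point was taken as the lag time, which was then plotted against concentration.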

[13] = Half life of the compound in 5% Me2SO-Jensen's minimal media at 0.7 to 2 X 10^-4 M at pH 6 by spectrophotometric analysis; type: physicochemical
[14] = Half life of the compound in 10% Me2SO-Jensen's minimal media at 0.7 to 2 X 10^-4 M at pH 6 by spectrophotometric analysis; type: physicochemical
[15] = Half life of the compound in 20% Me2SO-Jensen's minimal media at 0.7 to 2 X 10^-4 M at pH 6 by spectrophotometric analysis; type: physicochemical
[16] = Half life of the compound in 40% Me2SO-Jensen's minimal media at 0.7 to 2 X 10^-4 M at pH 6 by spectrophotometric analysis; type: physicochemical
Klebsiella pneumoniae [17] = assay: Antibacterial activity against Klebsiella pneumoniae cultured in Penassay broth assessed as effect on lag time after 9 hrs by turbidimetric analysis; type: functional, organism-based; in short: as §3
Staphylococcus aureus [18] = assay: Antibacterial activity against Staphylococcus aureus cultured in Penassay broth assessed as effect on lag time after 9 hrs by turbidimetric analysis; type: functional, organism-based; in short: as §3
Escherichia coli [19] = assay: Antibacterial activity against Escherichia coli Br cultured in Penassay broth assessed as time required for growth suppression at 4.4 X 10^-5 M compound added in early log phase of growth by turbidimetric analysis; type: functional
Escherichia coli [20] = assay: Antibacterial activity against Escherichia coli Br cultured in Penassay broth assessed as time required for growth suppression at 4.4 X 10^-5 M compound added in late log phase of growth by turbidimetric analysis; type: functional
Escherichia coli [21] = assay: Antibacterial activity against Escherichia coli Br assessed as decrease in viability at 7.7 X 10^-5 M after 2 hrs; type: functional, organism-based

Stability [2]: Unstable
half-life [3]: 3.34 h
Compound: Cc1oc2ccccc2c1[N+](=O)[O-]
Ratio [1]: >10

Stability [2]: Unstable
Compound: Cc1oc2c(Br)cccc2c1[N+](=O)[O-]
Ratio [1]: >10

Compound: Cc1cc2cccc(N)c2o1
growth inhibition (GI) (Escherichia coli [4]): inactive

Compound: Cc1cc2cccc(Br)c2o1
growth inhibition (GI) (Escherichia coli [4]): inactive

Stability [2]: Unstable
half-life [3]: 2.88 h
Compound: Cc1oc2c(NC(=O)C(F)(F)F)cccc2c1[N+](=O)[O-]
growth inhibition (GI) (Escherichia coli [5]): inactive
growth inhibition (GI) (Escherichia coli [6]): inactive

Compound: Cc1oc2c([N+](=O)[O-])cccc2c1C#N
growth inhibition (GI) (Escherichia coli [4]): inactive

Stability [2]: Unstable
half-life [3]: 1.48 h
Compound: Cc1oc2c(C(F)(F)F)cccc2c1[N+](=O)[O-]
Ratio [1]: >10

Compound: Cc1oc2c([N+](=O)[O-])cccc2c1C(=O)O
growth inhibition (GI) (Escherichia coli [4]): inactive

Compound: Cc1cc2cccc([N+](=O)[O-])c2o1
growth inhibition (GI) (Escherichia coli [4]): inactive

Compound: Cc1oc2ccc([N+](=O)[O-])cc2c1[N+](=O)[O-]
Ratio [1]: >10
Stability [2]: Unstable
half-life [3]: 0.89 h

MIC (Escherichia coli [7]): 5 µg/mL (≈ 25.2 µM)
MIC (Escherichia coli [8]): 5 µg/mL (≈ 25.2 µM)
MIC (Escherichia coli [9]): 18.7 µg/mL (≈ 94.4 µM)
MIC (Staphylococcus aureus [10]): 5 µg/mL (≈ 25.2 µM)
MIC (Enterococcus faecalis): 50 µg/mL (≈ 252 µM)
MIC (Proteus mirabilis): 50 µg/mL (≈ 252 µM)
MIC (Providencia rettgeri): > 100 µg/mL
MIC (Pseudomonas aeruginosa): > 100 µg/mL
MIC (Klebsiella pneumoniae [11]): 10 µg/mL (≈ 50.5 µM)
Compound: NC(=O)N/N=C/c1ccc([N+](=O)[O-])o1 [NITROFURAZONE]
Activity (Escherichia coli [12]): inactive

Compound: Cc1oc2c([N+](=O)[O-])cccc2c1[N+](=O)[O-]
Ratio [1]: >10
Stability [2]: Unstable
half-life [3]: 1.37 h
half-life [13]: 2.1 h
half-life [14]: 1.95 h
half-life [15]: 1.78 h
half-life [16]: 1.51 h
MIC (Escherichia coli [7]): 1.87 µg/mL (≈ 8.42 µM)
MIC (Escherichia coli [8]): 1.87 µg/mL (≈ 8.42 µM)
MIC (Escherichia coli [9]): 1.87 µg/mL (≈ 8.42 µM)
MIC (Staphylococcus aureus [10]): 2.5 µg/mL (≈ 11.3 µM)
MIC (Enterococcus faecalis): 3.75 µg/mL (≈ 16.9 µM)
MIC (Proteus mirabilis): 6.25 µg/mL (≈ 28.1 µM)
MIC (Providencia rettgeri): 7.5 µg/mL (≈ 33.8 µM)
MIC (Pseudomonas aeruginosa): > 10 µg/mL
MIC (Klebsiella pneumoniae [11]): 5 µg/mL (≈ 22.5 µM)
Activity (Klebsiella pneumoniae [17]): Active
Activity (Staphylococcus aureus [18]): Active
Activity (Escherichia coli [12]): Active
Time (Escherichia coli [19]): 6 h
Time (Escherichia coli [20]): 3 h
Activity (Escherichia coli [21]): inactive

Compound: Cc1oc2c([N+](=O)[O-])cccc2c1C(N)=O
growth inhibition (GI) (Escherichia coli [4]): inactive

Stability [2]: Unstable
half-life [3]: 1.91 h
Compound: Cc1oc2c(C(N)=O)cccc2c1[N+](=O)[O-]
Ratio [1]: >10

Compound: Cc1oc2c([N+](=O)[O-])cccc2c1Br
growth inhibition (GI) (Escherichia coli [4]): inactive
